Data published in ChEMBL document CHEMBL1134641, “Progress toward the development of a safe and effective agent for treating reentrant cardiac arrhythmias: synthesis and evaluation of ibutilide analogues with enhanced metabolic stability and diminished proarrhythmic potential” (2001).

How the values were obtained:
Canis familiaris [1] = assay: Atrial effective refractory period (AERP) measured in canine just after inducing atrial flutter (AFL) termination by the compound at a dose of 2.4 uM/kg; type: functional, Canis lupus familiaris, Heart
Canis familiaris [2] = assay: Atrial effective refractory period (AERP) measured in canine just after inducing atrial flutter (AFL) termination by the compound at a dose of 9.6 uM/kg; type: functional, Canis lupus familiaris, Heart
Canis familiaris [3] = assay: QT interval measured in canine 24-h Infarction model at an cumulative intravenous dose of 0.24 uM/kg; type: functional, Canis lupus familiaris
Method in brief: (§1)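 Dogs 24 h after two-stage LAD ligation. Compound in saline given iv in sequential doses (cumulative 0.24, 0.72, 2.4 µmol/kg); saline controls then given a single 2.4 µmol/kg iv dose. HR, IVR, BP, QT, spontaneous arrhythmias/min, ERPs and MAPD90 measured at baseline and 15 min after each dose. Means ± SEM, paired t-test, p≤0.05.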

Canis familiaris [4] = assay: QT interval measured in canine 24-h Infarction model at an cumulative intravenous dose of 0.72 uM/kg; type: functional, Canis lupus familiaris; method in brief: as §1
Canis familiaris [5] = species on record: Canis familiaris; assay: QT interval measured in canine just after inducing atrial flutter (AFL) termination by the compound; type: functional, Canis lupus familiaris, Heart
Method in brief: (§2)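 Conscious, sling-restrained dogs with chronically implanted electrodes, studied after 2 weeks of recovery. Sustained AFL (>5 min) induced. Compound in saline given iv every 5 min to cumulative 0.024-12.0 µmol/kg. At AFL termination, HR, QT (paced cycle length 300 ms), AERP and VERP measured. Measurements then taken 3 min after each further dose. Significance p≤0.05 vs baseline.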

Canis familiaris [6] = assay: QT interval measured in canine just after inducing atrial flutter (AFL) termination by the compound at a dose of 0.24 umol/kg; type: functional, Canis lupus familiaris, Heart
Canis familiaris [7] = assay: QT interval measured in canine just after inducing atrial flutter (AFL) termination by the compound at a dose of 12.0 uM/kg; type: functional, Canis lupus familiaris, Heart; method in brief: as §2
Canis familiaris [8] = assay: QT interval measured in canine just after inducing atrial flutter (AFL) termination by the compound at a dose of 2.4 uM/kg; type: functional, Canis lupus familiaris, Heart; method in brief: as §2
Canis familiaris [9] = assay: Heart rate measured in canine 24-h Infarction model at an cumulative intravenous dose of 0.72 uM/kg; type: functional, Canis lupus familiaris
Method in brief: (§3)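 Male mongrel dogs (16-22 kg) with LAD permanently ligated in two stages; studied 24 h later. […] given IV in sequential doses to cumulative 0.24, 0.72, 2.4 µmol/kg. Saline controls (n=8) received vehicle, then a single IV 2.4 µmol/kg dose at the end. Measurements taken at baseline and 15 min after each dose. Means ± SEM, paired t-test, p ≤ 0.05.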

Canis familiaris [10] = assay: Atrial MAPD90 measured in canine 24-h Infarction model at a single intravenous dose of 2.4 uM/kg; type: functional, Canis lupus familiaris, Cardiac atrium; method in brief: as §3
Canis familiaris [11] = assay: Number of canine in which sustained ventricular tachycardia (SVT) was observed in PES-induced arrhythmias at an cumulative intravenous dose of 0.72 uM/kg; type: functional, Canis lupus familiaris, Cardiac ventricle
Method in brief: (§4)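 Male mongrel dogs (16-22 kg) with LAD ligated in two stages, studied 24 h later. Programmed electrical stimulation at baseline and 15 min after each iv dose in saline (cumulative 0.24, 0.72, 2.4 µmol/kg). Saline controls then received a single 2.4 µmol/kg iv dose. Responses scored as NI (≤15 beats), NSVT (>15 beats, ends within 30 s), SVT (>30 s, needing pacing or cardioversion) or VF. A positive response was repeated.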

Canis familiaris [12] = assay: Number of canine in which sustained ventricular tachycardia (SVT) was observed in PES-induced arrhythmias at an cumulative intravenous dose of 2.4 uM/kg; type: functional, Canis lupus familiaris, Cardiac ventricle; method in brief: as §4
Canis familiaris [13] = assay: Number of canine in which ventricular fibrillation (VF) was observed in PES-induced arrhythmias at an single intravenous dose of 2.4 uM/kg; type: functional, Canis lupus familiaris, Cardiac ventricle; method in brief: as §4
Canis familiaris [14] = assay: Idioventricular heart rate (IVR) measured in canine 24-h Infarction model at an cumulative intravenous dose of 2.4 uM/kg; type: functional, Canis lupus familiaris; method in brief: as §3
Canis familiaris [15] = assay: Ventricular effective refractory (VEPR) period measured in canine 24-h Infarction model at a single intravenous dose of 2.4 uM/kg; type: functional, Canis lupus familiaris, Heart; method in brief: as §1
Canis familiaris [16] = species on record: Canis familiaris; assay: Ventricular effective refractory period ([…]) measured in canine just after inducing atrial flutter (AFL) termination by the compound; type: functional, Canis lupus familiaris, Heart
Method in brief: (§5)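 Conscious dogs, loosely restrained in a sling, with exteriorized electrode leads, studied 2 weeks after instrumentation. AFL was induced and counted as sustained if it lasted 5 min. Compound in saline given intravenously every 5 min to cumulative 0.024-12.0 µmol/kg. VERP was measured at AFL termination and 3 min after each dose. Results are means ± SEM versus baseline, p ≤ 0.05.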

Canis familiaris [17] = assay: Ventricular effective refractory period ([…]) measured in canine just after inducing atrial flutter (AFL) termination by the compound at a dose of 0.6 umol/kg; type: functional, Canis lupus familiaris, Heart; method in brief: as §5
Canis familiaris [18] = assay: Ventricular effective refractory period ([…]) measured in canine just after inducing atrial flutter (AFL) termination by the compound at a dose of 12.0 uM/kg; type: functional, Canis lupus familiaris, Heart; method in brief: as §5
Canis familiaris [19] = assay: Ventricular effective refractory period ([…]) measured in canine just after inducing atrial flutter (AFL) termination by the compound at a dose of 7.2 uM/kg; type: functional, Canis lupus familiaris, Heart; method in brief: as §5
Canis familiaris [20] = assay: Number of canine in which sustained ventricular tachycardia (SVT) was observed in PES-induced arrhythmias at an cumulative intravenous dose of 0.24 uM/kg; type: functional, Canis lupus familiaris, Cardiac ventricle; method in brief: as §4
Canis familiaris [21] = assay: Number of canine in which nonsustained ventricular tachycardia (NSVT) was observed in PES-induced arrhythmias at an cumulative intravenous dose of 0.72 uM/kg; type: functional, Canis lupus familiaris, Cardiac ventricle; method in brief: as §4

CCN(CCCCCC(C)(C)F)CCC[C@H](O)c1ccc(NS(C)(=O)=O)cc1.O=C(O)/C=C/C(=O)O
AERP (Canis familiaris [1]): 166 ms
AERP (Canis familiaris [2]): 165 ms
QT interval (Canis familiaris [3]): 211 ms
QT interval (Canis familiaris [4]): 218 ms
QT interval (Canis familiaris [5]): 202 ms
QT interval (Canis familiaris [6]): 196 ms
QT interval (Canis familiaris [7]): 200 ms
QT interval (Canis familiaris [8]): 213 ms
HR (Canis familiaris [9]): 146 beats min-1
Atrial MAPD90 (Canis familiaris [10]): 209 ms
No. of canine (Canis familiaris [11]): 2
No. of canine (Canis familiaris [12]): 0
No. of canine (Canis familiaris [13]): 0
IVR (Canis familiaris [14]): 124 beats min-1
VERP (Canis familiaris [15]): 180 ms
VERP (Canis familiaris [16]): 138 ms
VERP (Canis familiaris [17]): 141 ms
VERP (Canis familiaris [18]): 137 ms
VERP (Canis familiaris [19]): 140 ms
No. of canine (Canis familiaris [20]): 1
No. of canine (Canis familiaris [21]): 0
